# Measured values: ChEMBL document CHEMBL1909581, “Growth inhibition of human lung cancer cells via down-regulation of epidermal growth factor receptor signaling by yuanhuadine, a daphnane diterpene from Daphne genkwa” (J Nat Prod, 2011)
# Assays:
# Format in all cases: functional, cell-based
# [1] = system: NCI-H358; assay: Antiproliferative activity against human NCI-H358 cells after 3 days by SRB assay; conditions: NCI-H358, 72 h
# How it was run: (§1)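 Cells seeded at 5 × 10^4 cells/mL and exposed to a range of concentrations for 3 days. Fixed with 10% TCA, then SRB stain read. Growth expressed as % of solvent-treated control. IC50 obtained by nonlinear regression of percent survival versus concentration.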
# [2] = system: SK-MES-1; assay: Antiproliferative activity against human SK-MES cells after 3 days by SRB assay; conditions: SK-MES-1, 72 h; how it was run: as §1
# [3] = system: NCI-H1993; assay: Antiproliferative activity against human NCI-H1993 cells after 3 days by SRB assay; conditions: NCI-H1993, 72 h
# [4] = system: NCI-H292; assay: Antiproliferative activity against human NCI-H292 cells after 3 days by SRB assay; conditions: NCI-H292, 72 h
# [5] = system: A549; assay: Antiproliferative activity against human A549 cells after 3 days by SRB assay; conditions: A549, 72 h; how it was run: as §1
# [6] = Antiproliferative activity against human H1299 cells after 3 days by SRB assay; conditions: NCI-H1299, 72 h; how it was run: as §1
smiles,measurement,setting,value
Cc1c2ccncc2c(C)c2c1[nH]c1ccccc12 [ELLIPTECINE],IC50,[1],800 nM
same,IC50,[2],200 nM
same,IC50,[3],200 nM
same,IC50,[4],1000 nM
same,IC50,[5],1100 nM
same,IC50,[6],600 nM
